Active and inactive are the calls of the source. The rule behind the calls is not given here.
How the values were obtained:
[1] = system: JC polyomavirus; experiment: Antiviral activity against JC polyomavirus Mad1-SVEdelta infected in SVG-A cells assessed as viral infectivity level pre-incubated for 0.5 hrs with 25 uM compound before viral infection for 72 hrs by flow cytometry relative to DMSO control; type: functional
[2] = system: Human papillomavirus type 16; experiment: Antiviral activity against HPV16 pseudovirus expressing HcRed reporter infected in HeLa-M cells assessed as reduction in viral infectivity pre-incubated for 0.5 hrs with compound before viral infection for 72 hrs by flow cytometry; type: functional, organism-based; conditions: Human papillomavirus 16, HeLaM
Method in brief: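 HeLa M cells in DMEM with 10% FBS and 10 mM Hepes pH 7.5, pretreated with compound from 1:2 serial dilutions of a 2500x DMSO stock, final DMSO 0.04%. Challenged with HcRed-reporter HPV16 pseudovirus. Cells fixed in 4% PFA and HcRed-positive cells scored by flow cytometry. IC50 from three independent experiments.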

[3] = system: JC polyomavirus; experiment: (§1) Inhibition of retrograde transport of JC polyomavirus Mad1-SVEdelta infected in SVG-A cells assessed as reduction in co-localization of viral capsid protein VP1 and ER protein PDI pre-incubated for 0.5 hrs with compound before viral infection for 1 hr followed by incubation with compound at 0.1 mM for 8 hrs by proximity ligation assay; type: functional, cell-based
Method in brief: (§2)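 SVG-A cells in MEM with 10% FBS were pretreated 0.5 h, then given JCPyV Mad1-SVEΔ at MOI 100 for 1 h at 37°C. After washing, compound (0.05 or 0.1 mM) or vehicle was re-added for 8 h at 37°C. Cells were fixed (4% PFA), permeabilised (0.5% Triton, 0.5 h) and blocked (5% donkey serum), then stained overnight at 4°C with rabbit anti-VP1 (1:1,000) plus mouse anti-PDI (1:100). Read-out: proximity ligation, confocal maximal z-projections.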

[4] = system: Human papillomavirus type 16; experiment: as §1, with “HPV16 pseudovirus expressing HcRed reporter” for “JC polyomavirus Mad1-SVEdelta”, “L1” for “VP1”, “golgi” for “ER”, “TGN46” for “PDI”, “16” for “8”; type: functional, organism-based; conditions: Human papillomavirus 16
[5] = system: JC polyomavirus; experiment: Antiviral activity against JC polyomavirus Mad1-SVEdelta infected in SVG-A cells assessed as reduction in viral infectivity pre-incubated for 0.5 hrs with compound before viral infection for 72 hrs by flow cytometry; type: functional, cell-based
Method in brief: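 JCPyV infection of SVG-A cells (1 × 10^5 per well, seeded overnight at 37°C) after 0.5 h pretreatment with compound from 1:2 serial dilutions of a 2500x DMSO stock, final DMSO 0.04%. Virus at MOI 0.25 with compound present for 72 h. Cells fixed in 4% PFA and permeabilized in 1% Triton X-100. Stained with Alexa Fluor-labeled anti-VP1 antibody, infected cells scored by flow cytometry. IC50 from three independent experiments.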

[6] = system: Human papillomavirus type 16; experiment: as §1, with “HPV16 pseudovirus expressing HcRed reporter” for “JC polyomavirus Mad1-SVEdelta”, “L1” for “VP1”, “golgi” for “ER”, “TGN46” for “PDI”, “0.05” for “0.1”, “16” for “8”; type: functional, organism-based; conditions: Human papillomavirus 16
[7] = system: JC polyomavirus; experiment: Potency index, ratio of IC50 for Retro-2(cycl) to IC50 for test compound against JC polyomavirus Mad1-SVEdelta infected in SVG-A cells assessed as reduction in viral infectivity pre-incubated for 0.5 hrs with compound before viral infection for 72 hrs by flow cytometry; type: functional
[8] = system: JC polyomavirus; experiment: as §1, with “0.05” for “0.1”; type: functional, cell-based; method in brief: as §2

Row | Structure (SMILES) | Activity [1] [%] | also measured
1 | CCCCNc1ccc2c(c1)C(=O)N(Cc1ccc(F)cc1)C(c1ccc(CC)s1)N2 (configuration not stated) | 71 | 
2 | CCc1ccc(-c2nc3ccccc3c(=O)n2Cc2ccc(F)cc2)s1 | 63.3 | 
3 | CCc1ccc(C2N(Cc3ccc(F)cc3)C(=O)c3ccccc3N2C)s1 (configuration not stated) | 60 | 
4 | CCc1ccc(C2Nc3ccccc3C(=O)N2[C@@H](C)c2ccccc2)s1 (mixture of isomers) | 32.4 | 
5 | CCc1ccc(C2Nc3ccccc3C(=O)N2[C@H](C)c2ccccc2)s1 (mixture of isomers) | 52.7 | 
6 | Cc1ccc(C2Nc3ccccc3C(=O)N2c2ccccc2)s1 (racemic) | 57.5 | IC50 [2]: 160 µM; inhibition [3]: Active; inhibition [4]: Active; IC50 [5]: 54 µM
7 | O=C1c2ccccc2NC(c2cccs2)N1c1ccccc1 (racemic) | 81.1 | 
8 | Cc1ccsc1C1Nc2ccccc2C(=O)N1c1ccccc1 (racemic) | 76.4 | 
9 | Cc1csc(C2Nc3ccccc3C(=O)N2c2ccccc2)c1 (racemic) | 55.6 | 
10 | CCc1ccc(C2Nc3ccccc3C(=O)N2c2ccccc2)s1 (racemic) | 47.8 | 
11 | O=C1c2ccccc2NC(c2ccc[nH]2)N1c1ccccc1 (racemic) | 92.4 | 
12 | O=C1c2ccccc2NC(c2ccco2)N1c1ccccc1 (racemic) | 69.9 | 
13 | Cc1ccc(C2Nc3ccccc3C(=O)N2c2ccccc2)o1 (racemic) | 64.4 | 
14 | O=C1c2ccccc2NC(c2cc3ccccc3s2)N1c1ccccc1 (racemic) | 95.3 | 
15 | CCc1ccc(C2NC(=O)c3ccccc3N2)s1 (racemic) | 41.4 | 
16 | CCCN1C(=O)c2ccccc2NC1c1ccc(CC)s1 (racemic) | 76.4 | 
17 | CCc1ccc(C2Nc3ccccc3C(=O)N2C(C)C)s1 (racemic) | 69.9 | 
18 | CCCCN1C(=O)c2ccccc2NC1c1ccc(CC)s1 (racemic) | 42.4 | 
19 | CCc1ccc(C2Nc3ccccc3C(=O)N2C2CCCCC2)s1 (racemic) | 45.7 | 

Row | Structure (SMILES) | Activity [1] [%] | also measured
20 | CCc1ccc(C2Nc3ccccc3C(=O)N2Cc2ccccc2)s1 (racemic) | 13.3 | 
21 | CCc1ccc(C2Nc3ccccc3C(=O)N2CCc2ccccc2)s1 (racemic) | 50.4 | 
22 | CCc1ccc(C2Nc3ccccc3C(=O)N2Cc2cccc3ccccc23)s1 (racemic) | 14.5 | 
23 | CCc1ccc(C2Nc3ccccc3C(=O)N2Cc2ccc(OC)cc2)s1 (racemic) | 21.2 | 
24 | CCc1ccc(C2Nc3ccccc3C(=O)N2Cc2cccc(OC)c2)s1 (racemic) | 27.5 | 
25 | CCc1ccc(C2Nc3ccccc3C(=O)N2Cc2ccccc2OC)s1 (racemic) | 13.7 | 
26 | CCc1ccc(C2Nc3ccccc3C(=O)N2Cc2ccc(OC)cc2OC)s1 (racemic) | 16.4 | 
27 | CCc1ccc(C2Nc3ccccc3C(=O)N2Cc2ccc(F)cc2)s1 (racemic) | 7.62 | 
28 | CCc1ccc(C2Nc3ccccc3C(=O)N2Cc2cccc(F)c2)s1 (racemic) | 14 | 
29 | CCc1ccc(C2Nc3ccccc3C(=O)N2Cc2ccc([N+](=O)[O-])cc2)s1 (racemic) | 30.6 | 
30 | CCc1ccc(C2Nc3ccccc3C(=O)N2Cc2cccc([N+](=O)[O-])c2)s1 (racemic) | 44.5 | 
31 | CCc1ccc(C2Nc3cccc(C)c3C(=O)N2Cc2ccc(F)cc2)s1 (racemic) | 10.2 | 
32 | CCc1ccc(C2Nc3ccc(C)cc3C(=O)N2Cc2ccc(F)cc2)s1 (racemic) | 8.34 | 
33 | CCc1ccc(C2Nc3cc(C)ccc3C(=O)N2Cc2ccc(F)cc2)s1 (racemic) | 67.1 | 
34 | CCc1ccc(C2Nc3c(C)cccc3C(=O)N2Cc2ccc(F)cc2)s1 (racemic) | 44.5 | 
35 | CCc1ccc(C2Nc3ccc(Cl)cc3C(=O)N2Cc2ccc(F)cc2)s1 (racemic) | 13.7 | 
36 | CCc1ccc(C2Nc3cc(Cl)ccc3C(=O)N2Cc2ccc(F)cc2)s1 (racemic) | 21.3 | 
37 | CCc1ccc(C2Nc3ccc(F)cc3C(=O)N2Cc2ccc(F)cc2)s1 (racemic) | 4.45 | inhibition [6]: Active; IC50 [2]: 24 µM; Ratio IC50 [7]: 6.7; IC50 [5]: 8.1 µM; inhibition [8]: Active
38 | CCc1ccc(C2Nc3cc(F)ccc3C(=O)N2Cc2ccc(F)cc2)s1 (racemic) | 8.82 | 

— ChEMBL document CHEMBL3351579, “Structural optimization of a retrograde trafficking inhibitor that protects cells from infections by human polyoma- and papillomaviruses” (Bioorg Med Chem, 2014)
